Drawing on ChEMBL document CHEMBL4007382 (Eur J Med Chem, 2017), this text covers IC50 for 10 compounds.

One experiment addresses Acetylcholinesterase (Electrophorus electricus, UniProt O42275). Nature of the experiment: Inhibition of electric eel AChE using S-acetylthiocholine iodide as substrate preincubated for 60 mins followed by substrate addition measured after 5 mins by Ellman's method. On the technique in general: Ellman's reagent forms a yellow product with free thiols.
In another experiment the target is Cholinesterase (Equus caballus, UniProt P81908). Nature of the experiment: Inhibition of equine serum BuChE using S-butyrylthiocholine iodide as substrate preincubated for 60 mins followed by substrate addition measured after 5 mins by Ellman's method. Summed up:
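Equine serum BChE (0.1 U/mL) in 100 mM sodium phosphate, pH 8, was preincubated at 37°C for 60 min with seven inhibitor concentrations (top 1×10^-5 M; stocks in acetonitrile:water 1:9). Added mix contained BTCh 2.5 mM and DTNB 3.4 mM. A412 was read for 5 min at 37°C, with enzyme-free blank subtracted. Triplicates.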

Chain of Acetylcholinesterase (O42275 whole entry): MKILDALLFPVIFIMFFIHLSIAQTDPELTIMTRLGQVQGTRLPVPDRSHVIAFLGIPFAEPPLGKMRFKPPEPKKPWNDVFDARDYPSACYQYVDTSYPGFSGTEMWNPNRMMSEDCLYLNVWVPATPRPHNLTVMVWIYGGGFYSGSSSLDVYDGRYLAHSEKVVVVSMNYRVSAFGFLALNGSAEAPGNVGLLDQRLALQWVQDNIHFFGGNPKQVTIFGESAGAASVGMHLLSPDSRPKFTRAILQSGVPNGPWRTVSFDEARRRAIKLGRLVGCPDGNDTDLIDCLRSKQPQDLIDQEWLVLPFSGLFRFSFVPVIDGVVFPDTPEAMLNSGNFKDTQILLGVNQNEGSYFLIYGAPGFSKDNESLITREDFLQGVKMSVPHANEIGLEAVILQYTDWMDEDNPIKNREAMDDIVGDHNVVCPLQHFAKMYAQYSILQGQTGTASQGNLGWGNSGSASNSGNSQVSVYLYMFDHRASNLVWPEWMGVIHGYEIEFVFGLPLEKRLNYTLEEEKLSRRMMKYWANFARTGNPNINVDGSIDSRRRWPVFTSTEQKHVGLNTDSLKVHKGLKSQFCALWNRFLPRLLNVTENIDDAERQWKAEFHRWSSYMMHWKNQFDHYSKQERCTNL
Chain of Cholinesterase (P81908 whole entry): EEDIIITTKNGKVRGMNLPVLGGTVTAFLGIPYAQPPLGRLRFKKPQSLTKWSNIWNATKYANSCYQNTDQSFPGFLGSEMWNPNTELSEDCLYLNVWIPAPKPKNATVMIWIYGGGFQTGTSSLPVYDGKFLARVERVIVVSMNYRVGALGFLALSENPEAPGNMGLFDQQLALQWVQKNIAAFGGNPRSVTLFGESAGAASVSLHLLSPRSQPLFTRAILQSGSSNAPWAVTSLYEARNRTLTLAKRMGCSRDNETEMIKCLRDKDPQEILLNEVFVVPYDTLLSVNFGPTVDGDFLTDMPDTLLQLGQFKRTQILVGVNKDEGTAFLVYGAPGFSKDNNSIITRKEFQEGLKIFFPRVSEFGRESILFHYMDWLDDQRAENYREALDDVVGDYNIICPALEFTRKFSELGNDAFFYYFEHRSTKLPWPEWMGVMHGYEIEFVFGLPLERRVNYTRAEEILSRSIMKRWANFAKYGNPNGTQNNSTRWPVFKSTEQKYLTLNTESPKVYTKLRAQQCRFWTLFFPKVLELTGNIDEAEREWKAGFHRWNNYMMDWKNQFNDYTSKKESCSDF

What is called IC50 is the concentration that gives 50% inhibition. Consider `CN(C)C(=O)Oc1cc(OC(=O)N(C)C)cc(C(O)CNC2CCCC2)c1` (stereo not given), for which the concentration for half-maximal inhibition (IC50) on Acetylcholinesterase was 65.9 µM; against Cholinesterase it was 0.13 µM.
Take `CN(C)C(=O)Oc1cc(OC(=O)N(C)C)cc(C(O)CN2CCCC2)c1` (stereo not given): the IC50 against Acetylcholinesterase was 41.3 µM; against Cholinesterase it was 0.253 µM.
Turning to `CN(C)C(=O)Oc1cc(OC(=O)N(C)C)cc(C(O)CNc2ccccc2)c1` (stereo not given), the IC50 against Acetylcholinesterase is above 100 µM; on Cholinesterase it was 2.4 µM.
In the same order, the values of `CN(C)C(=O)Oc1cc(OC(=O)N(C)C)cc(C(O)CNC2CCCCC2)c1` (stereo not given) are above 100 µM and 0.224 µM.
Turning to `CN(C)C(=O)Oc1cc(OC(=O)N(C)C)cc(C(O)CNc2ccc(I)cc2)c1` (stereo not given), the 50% inhibitory concentration (IC50) against Acetylcholinesterase was above 100 µM; on Cholinesterase, 4.7 µM.
In the same order, the values of `CCN(C)C(=O)Oc1cc(OC(=O)N(C)CC)cc(C(O)CNC(C)(C)C)c1` (stereo not given) are above 100 µM and 0.113 µM.
In the same order, the values of `CCN(C)C(=O)Oc1cc(OC(=O)N(C)CC)cc(C(O)CN2CCCCC2)c1` (stereo not given) are above 100 µM and 0.108 µM.
Turning to `C#Cc1cccc(NCC(O)c2cc(OC(=O)N(C)C)cc(OC(=O)N(C)C)c2)c1` (stereo not given), the IC50 at Acetylcholinesterase was above 100 µM; against Cholinesterase, 0.686 µM.
Take `CN(C)C(=O)Oc1cc(OC(=O)N(C)C)cc(C(O)CN2CCCCC2)c1` (stereo not given): the IC50 on Acetylcholinesterase was above 100 µM; against Cholinesterase, 0.1 µM.
The like results for `CN(C)C(=O)Oc1cc(OC(=O)N(C)C)cc(C(O)CNC(C)(C)c2ccccc2)c1` (stereo not given) were, in that order, above 100 µM and 0.476 µM.
